Source: ChEMBL document CHEMBL4196009, “Novel vitexin-inspired scaffold against leukemia” (Eur J Med Chem, 2018)
The source made the active and inactive calls. No cut-off for these calls is given here.

Assays:
KOPN-8 [1] = assay: Effect on c-Myc expression in human KOPN8 cells after 3 to 24 hrs by Western blot analysis; assay type: functional, cell-based
How it was run: (§1)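 KOPN-8 cells were treated at 10–100 µM final, with or without N-acetylcysteine co-addition, for 3 h and 24 h. Lysates were analysed by Western blot for PARP cleavage, Mcl-1, phospho-Ser2 RNAPII CTD, c-Myc, total Rb and pRb. Levels are relative to the vehicle control.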

Homo sapiens [2] = species: Homo sapiens; assay: Inhibition of RNA polymerase 2 C-terminal domain phosphorylation at Ser2 residue in human KOPN8 cells at 100 uM pre-treated with NAC for 1 hr and measured after 3 hrs by Western blot analysis relative to control; assay type: cell-based
How it was run: (§2)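 KOPN-8 cells were exposed to compound for 3 h and 24 h, with or without N-acetylcysteine added to a parallel set as antioxidant. Lysates were analysed by Western blot for cleaved PARP, Mcl-1, Ser-2-phosphorylated RNAPII CTD, cMyc, total Rb and pRb. Signals were compared against controls for dose-dependent change.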

[3] = biological target: T1, Retinoblastoma-associated protein (Homo sapiens) (UniProt P06400); assay: Inhibition of Rb phosphorylation in human KOPN8 cells assessed as ratio of phosphorylated Rb to total Rb levels at 10 uM after 24 hrs by Western blot analysis relative to control; assay type: cell-based
T1 sequence (whole entry): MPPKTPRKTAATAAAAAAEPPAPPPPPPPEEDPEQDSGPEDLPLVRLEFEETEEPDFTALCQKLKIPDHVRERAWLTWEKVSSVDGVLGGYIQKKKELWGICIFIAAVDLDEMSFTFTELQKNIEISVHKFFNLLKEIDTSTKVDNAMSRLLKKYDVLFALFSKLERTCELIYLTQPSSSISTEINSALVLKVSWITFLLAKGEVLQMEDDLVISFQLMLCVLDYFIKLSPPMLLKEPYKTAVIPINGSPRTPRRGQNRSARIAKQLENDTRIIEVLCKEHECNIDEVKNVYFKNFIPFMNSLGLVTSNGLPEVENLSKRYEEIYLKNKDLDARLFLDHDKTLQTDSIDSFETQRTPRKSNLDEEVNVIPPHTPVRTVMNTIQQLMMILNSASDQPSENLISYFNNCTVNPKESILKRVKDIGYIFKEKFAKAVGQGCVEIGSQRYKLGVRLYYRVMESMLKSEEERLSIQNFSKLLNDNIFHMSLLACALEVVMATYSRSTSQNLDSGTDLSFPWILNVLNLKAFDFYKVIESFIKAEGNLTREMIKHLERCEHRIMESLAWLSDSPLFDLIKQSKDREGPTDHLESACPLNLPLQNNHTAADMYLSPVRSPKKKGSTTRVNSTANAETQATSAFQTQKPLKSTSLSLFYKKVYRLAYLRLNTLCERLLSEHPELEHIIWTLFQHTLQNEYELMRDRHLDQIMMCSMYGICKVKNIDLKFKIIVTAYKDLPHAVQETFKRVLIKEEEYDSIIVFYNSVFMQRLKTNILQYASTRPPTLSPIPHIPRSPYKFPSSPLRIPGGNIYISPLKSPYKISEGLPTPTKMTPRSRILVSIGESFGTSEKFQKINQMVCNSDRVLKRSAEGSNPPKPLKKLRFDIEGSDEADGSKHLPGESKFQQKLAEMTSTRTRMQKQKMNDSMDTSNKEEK
How it was run: (§3)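 KOPN-8 pre-B ALL cells were treated for 3 h and 24 h, with or without N-acetyl cysteine added to a parallel set of cells as an antioxidant/ROS quencher. Lysates were analysed by Western blot for phosphorylated Rb and total Rb. The same blots also probed PARP cleavage, Mcl-1, Ser-2-phosphorylated RNAPII CTD and cMyc.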

SUP-B15 = assay: Induction of apoptosis in human SUP-B15 cells assessed as necrotic cells at 10 uM after 24 hrs by Annexin V-FITC/propidium iodide staining-based flow cytometry (reference value: 9.2%); assay type: functional
[4] = biological target: T1, Retinoblastoma-associated protein (Homo sapiens); assay: Inhibition of Rb phosphorylation in human KOPN8 cells after 24 hrs by Western blot analysis; assay type: cell-based; how it was run: as §2
KOPN-8 [5] = assay: Induction of apoptosis in human KOPN8 cells assessed as effect on Mcl-1 level at 100 uM after 3 hrs by Western blot analysis relative to control; assay type: functional; how it was run: as §1
KOPN-8 [6] = assay: Downregulation of total Rb expression in human KOPN8 cells after 24 hrs by Western blot analysis; assay type: cell-based; conditions: kopn-8, 24 h; how it was run: as §1
MCF7 = assay: Induction of oxidative stress in human MCF7 cells transfected with mRuby-Mito-7 with fugene assessed as increase in intracellular total ROS levels at 50 uM measured after 1 hr by fluorimetric analysis; assay type: functional, cell-based
How it was run: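 MCF-7 cells carried an mRuby-Cox8A mitochondrial label. They were exposed to 50 of compound, alone or together with 50 of N-acetylcysteine, for 1 h. Cells were then stained with CellROX green (ex/em 485/520 nm) plus Hoechst 33342 nuclear stain. Total and mitochondrial ROS fluorescence was imaged in live cells and quantified relative to control.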

KOPN-8 [7] = assay: Effect on c-Myc expression in human KOPN8 cells at 30 uM pre-treated with NAC for 1 hr and measured after 24 hrs by Western blot analysis relative to control; assay type: functional
KOPN-8 [8] = assay: Effect on c-Myc expression in human KOPN8 cells at 30 uM after 3 hrs by Western blot analysis relative to control; assay type: functional; how it was run: as §1
[9] = biological target: T1, Retinoblastoma-associated protein (Homo sapiens); assay: Inhibition of Rb phosphorylation in human KOPN8 cells assessed as ratio of phosphorylated Rb to total Rb levels at 100 uM after 3 hrs by Western blot analysis relative to control; assay type: cell-based; how it was run: as §3
Homo sapiens [10] = species: Homo sapiens; assay: Inhibition of RNA polymerase 2 C-terminal domain phosphorylation at Ser2 residue in human KOPN8 cells at 10 uM pre-treated with NAC for 1 hr and measured after 3 hrs by Western blot analysis relative to control; assay type: cell-based; how it was run: as §2
KOPN-8 [11] = assay: Induction of apoptosis in human KOPN8 cells assessed as viable cells at 5 uM after 24 hrs by Annexin V-FITC/propidium iodide staining-based flow cytometry (reference value: 85.2%); assay type: functional; conditions: KOPN-8, 24 h, read-out: Activity
How it was run: (§4)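 KOPN-8 cells were treated for 24 h, with a DMSO vehicle control and a staurosporine positive control. Cells were stained with FITC-Annexin V and propidium iodide and analysed by flow cytometry. Quadrant gating separated viable, early apoptotic, late apoptotic (Q2) and necrotic populations.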

MDA-MB-231 = assay: Cell cycle arrest in human MDA-MB-231 cells assessed as accumulation at G0/G1 phase at 5 uM after 24 hrs by propidium iodide staining-based flow cytometry (reference value: 70.47%); assay type: functional
KOPN-8 [12] = assay: Induction of apoptosis in human KOPN8 cells assessed as necrotic cells at 5 uM after 24 hrs by Annexin V-FITC/propidium iodide staining-based flow cytometry (reference value: 0.2%); assay type: functional; how it was run: as §4
KOPN-8 [13] = assay: Induction of apoptosis in human KOPN8 cells assessed as upregulation of cleaved PARP level at 0.5 uM after 24 hrs by Western blot analysis; assay type: functional, cell-based; how it was run: as §2
KOPN-8 [14] = assay: Effect on c-Myc expression in human KOPN8 cells at 0.5 uM after 3 hrs by Western blot analysis relative to control; assay type: functional
KOPN-8 [15] = assay: Induction of apoptosis in human KOPN8 cells assessed as late apoptotic cells at 5 uM after 24 hrs by Annexin V-FITC/propidium iodide staining-based flow cytometry (reference value: 9.5%); assay type: functional; how it was run: as §4

| Structure (SMILES) | Activity (KOPN-8 [1]) | fold change (FC) (Homo sapiens [2]) | fold change (FC) [3] | Activity (SUP-B15) | inhibition [4] | fold change (FC) (KOPN-8 [5]) | Activity (KOPN-8 [6]) | Activity (MCF7) | fold change (FC) (KOPN-8 [7]) | fold change (FC) (KOPN-8 [8]) | fold change (FC) [9] | fold change (FC) (Homo sapiens [10]) | viability at 5 µM (KOPN-8 [11]) | Activity (MDA-MB-231) | Activity (KOPN-8 [12]) | Activity (KOPN-8 [13]) | fold change (FC) (KOPN-8 [14]) | Activity (KOPN-8 [15]) |
| --- | --- | --- | --- | --- | --- | --- | --- | --- | --- | --- | --- | --- | --- | --- | --- | --- | --- | --- |
| COc1ccc(-c2c(I)c(=O)c3c(OC)cc(OC)cc3n2S(=O)(=O)c2ccc(OC)cc2)cc1 | Dose-dependent effect | 1.6 | 1 | 15.7% | Dose-dependent effect | 0.6 | Dose-dependent effect | Active | 1 | 0.6 | 1 | 1 | – | – | – | – | – | – |
| CN(C)C(=O)c1cc2cnc(Nc3ccc(N4CCNCC4)cn3)nc2n1C1CCCC1 [RIBOCICLIB] | – | – | – | – | – | – | – | – | – | – | – | – | 2.3% | 90.85% | 0.3% | inactive | 1 | 67.4% |
